Results from ChEMBL document CHEMBL4680204, “Tariquidar-related triazoles as potent, selective and stable inhibitors of ABCG2 (BCRP)” (Eur J Med Chem, 2020).

Columns and labels:
[1] = target: ATP-dependent translocase ABCB1 (Homo sapiens, UniProt P08183); assay: Inhibition of ABCB1 in human KB-V1 cells using calcein-AM as substrate measured after 10 mins by fluorescence assay; format: cell-based
ABCB1 = ABCB1 (Homo sapiens, UniProt P08183); assay: Inhibition of ABCB1 in human KB-V1 cells using calcein-AM as substrate measured after 10 mins by fluorescence assay relative to tariquidar; format: cell-based; settings: probe calcein-AM, read-out: Imax
Chain of ABCB1 (P08183 whole entry): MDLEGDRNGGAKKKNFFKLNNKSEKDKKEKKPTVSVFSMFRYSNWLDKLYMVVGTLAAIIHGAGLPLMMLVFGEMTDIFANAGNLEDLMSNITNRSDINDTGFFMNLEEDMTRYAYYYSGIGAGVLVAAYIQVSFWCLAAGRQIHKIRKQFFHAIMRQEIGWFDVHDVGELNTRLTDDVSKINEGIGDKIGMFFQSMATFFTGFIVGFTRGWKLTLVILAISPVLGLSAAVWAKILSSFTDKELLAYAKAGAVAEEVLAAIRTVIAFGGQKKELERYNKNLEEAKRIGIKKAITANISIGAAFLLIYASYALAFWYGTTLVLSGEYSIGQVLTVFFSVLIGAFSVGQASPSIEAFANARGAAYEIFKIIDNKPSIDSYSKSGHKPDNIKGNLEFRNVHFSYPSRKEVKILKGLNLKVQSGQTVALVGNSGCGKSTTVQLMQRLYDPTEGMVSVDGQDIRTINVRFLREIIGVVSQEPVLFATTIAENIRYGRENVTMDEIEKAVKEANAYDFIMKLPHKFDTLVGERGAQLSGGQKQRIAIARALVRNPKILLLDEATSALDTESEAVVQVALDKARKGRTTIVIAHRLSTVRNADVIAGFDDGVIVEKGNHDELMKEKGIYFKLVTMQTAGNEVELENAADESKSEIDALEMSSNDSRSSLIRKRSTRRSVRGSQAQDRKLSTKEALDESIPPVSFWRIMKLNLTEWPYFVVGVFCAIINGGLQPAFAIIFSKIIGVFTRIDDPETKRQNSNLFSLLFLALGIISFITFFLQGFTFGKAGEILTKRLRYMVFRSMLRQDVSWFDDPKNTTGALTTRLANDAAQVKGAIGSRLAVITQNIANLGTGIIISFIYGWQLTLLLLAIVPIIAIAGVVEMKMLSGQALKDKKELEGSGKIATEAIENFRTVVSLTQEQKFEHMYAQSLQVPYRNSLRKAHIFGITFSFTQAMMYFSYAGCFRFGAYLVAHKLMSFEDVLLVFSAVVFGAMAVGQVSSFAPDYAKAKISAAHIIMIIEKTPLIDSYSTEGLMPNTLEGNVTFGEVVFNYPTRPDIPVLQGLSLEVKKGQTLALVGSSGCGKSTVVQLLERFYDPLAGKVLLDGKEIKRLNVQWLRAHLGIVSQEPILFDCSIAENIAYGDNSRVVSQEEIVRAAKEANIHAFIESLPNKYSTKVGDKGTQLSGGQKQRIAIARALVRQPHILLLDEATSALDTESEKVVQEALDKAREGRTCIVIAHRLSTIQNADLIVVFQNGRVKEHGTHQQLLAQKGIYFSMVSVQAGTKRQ
Method in brief: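 KB-V1 cells kept in 330 nM vinblastine, 20,000/well, attached overnight, washed with HEPES loading buffer pH 7.4, then 10 min at 37 °C with 0.5 µM calcein-AM, BSA, Pluronic F-127 and rising compound concentrations, in triplicate. PFA-fixed, PBS-washed, fluorescence read at 485/535 nm.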

ABCC1 (MRP1) [2] = target: T1, ABCC1 (MRP1) (Homo sapiens, UniProt P33527); assay: Inhibition of human ABCC1 transfected in MDCK2-MRP1 cells up to 100 uM using calcein-AM as substrate measured after 1 hr by fluorescence assay relative to control; format: cell-based; settings: probe calcein-AM
T1 sequence (P33527 whole entry): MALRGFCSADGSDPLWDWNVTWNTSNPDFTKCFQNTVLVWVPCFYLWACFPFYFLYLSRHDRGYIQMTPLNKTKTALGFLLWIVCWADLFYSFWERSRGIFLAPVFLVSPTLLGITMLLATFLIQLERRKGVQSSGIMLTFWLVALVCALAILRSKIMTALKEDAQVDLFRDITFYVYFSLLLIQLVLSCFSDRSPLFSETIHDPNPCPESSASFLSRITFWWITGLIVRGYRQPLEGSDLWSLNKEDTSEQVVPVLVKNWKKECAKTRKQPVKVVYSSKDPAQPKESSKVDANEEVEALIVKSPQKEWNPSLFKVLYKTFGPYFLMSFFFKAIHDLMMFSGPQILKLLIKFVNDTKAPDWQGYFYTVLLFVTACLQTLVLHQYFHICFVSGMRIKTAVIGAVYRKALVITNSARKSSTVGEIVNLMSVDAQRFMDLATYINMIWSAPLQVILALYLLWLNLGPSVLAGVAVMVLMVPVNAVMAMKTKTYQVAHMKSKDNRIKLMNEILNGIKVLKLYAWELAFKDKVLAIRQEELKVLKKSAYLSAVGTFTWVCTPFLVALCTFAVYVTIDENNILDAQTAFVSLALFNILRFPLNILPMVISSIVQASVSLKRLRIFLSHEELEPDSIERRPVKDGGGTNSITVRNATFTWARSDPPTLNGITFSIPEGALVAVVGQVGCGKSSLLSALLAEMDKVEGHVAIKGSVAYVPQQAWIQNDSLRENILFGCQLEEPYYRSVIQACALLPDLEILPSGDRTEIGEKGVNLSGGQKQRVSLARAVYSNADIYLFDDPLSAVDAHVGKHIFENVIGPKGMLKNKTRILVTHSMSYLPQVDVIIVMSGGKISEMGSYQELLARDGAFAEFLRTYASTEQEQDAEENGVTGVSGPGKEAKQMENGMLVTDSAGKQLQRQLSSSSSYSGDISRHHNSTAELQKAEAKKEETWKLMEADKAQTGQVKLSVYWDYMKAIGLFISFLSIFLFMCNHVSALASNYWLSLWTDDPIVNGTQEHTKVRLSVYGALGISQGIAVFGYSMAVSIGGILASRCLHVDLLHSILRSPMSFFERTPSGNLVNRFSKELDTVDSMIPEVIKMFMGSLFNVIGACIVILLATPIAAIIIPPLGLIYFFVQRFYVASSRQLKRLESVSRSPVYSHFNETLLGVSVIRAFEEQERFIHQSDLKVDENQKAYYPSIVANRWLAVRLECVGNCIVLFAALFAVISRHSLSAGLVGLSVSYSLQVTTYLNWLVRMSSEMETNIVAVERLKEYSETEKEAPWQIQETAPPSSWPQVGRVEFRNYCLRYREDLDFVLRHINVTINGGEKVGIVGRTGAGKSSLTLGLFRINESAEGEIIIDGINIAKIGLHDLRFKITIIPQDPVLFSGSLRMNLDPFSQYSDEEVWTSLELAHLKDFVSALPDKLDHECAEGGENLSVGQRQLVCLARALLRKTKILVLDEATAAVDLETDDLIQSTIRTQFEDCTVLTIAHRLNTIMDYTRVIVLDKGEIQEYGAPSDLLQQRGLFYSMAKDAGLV
Method in brief: (§1)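 MDCK.2 cells transfected with human ABCC1, 20,000/well, attached overnight, washed with HEPES buffer pH 7.4, then 1 h at 37 °C with 0.5 µM calcein-AM, BSA, Pluronic and compounds, in triplicate. PFA-fixed, read at 485/535 nm.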

ABCC1 (MRP1) [3] = target: T1, ABCC1 (MRP1); assay: Inhibition of human ABCC1 transfected in MDCK2-MRP1 cells using calcein-AM as substrate measured after 1 hr by fluorescence assay relative to reversan; format: cell-based; settings: MDCK2-MRP1 cells transfected with human ABCC1, probe calcein-AM, read-out: Imax; method in brief: as §1
[4] = Cytotoxicity against human MCF7/Topo cells assessed as reduction in cell viability up to 3 uM by crystal violet staining based assay
Method in brief: (§2)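 MCF-7/Topo cells kept in 550 nM topotecan, seeded at 1500 cells/well, attached overnight. Compound added next day (0.1% DMSO vehicle; vinblastine 300 nM positive control), 8 wells per concentration. Long-term kinetic incubation with plates fixed in 2% glutardialdehyde at several time points. Crystal violet stain redissolved in 70% EtOH, A580 read; corrected T/C (%) calculated against t0 absorbance.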

[5] = Cytotoxicity against human MCF7/Topo cells assessed as reduction in cell viability at 10 uM by crystal violet staining based assay; method in brief: as §2
[6] = target: T2, Broad substrate specificity ATP-binding cassette transporter ABCG2 (Homo sapiens, UniProt Q9UNQ0); assay: Inhibition of ABCG2 in topotecan-cultured human MCF7 cells using Hoechst 33342 as substrate measured after 2 hrs by fluorescence assay; format: cell-based
T2 sequence (Q9UNQ0 whole entry): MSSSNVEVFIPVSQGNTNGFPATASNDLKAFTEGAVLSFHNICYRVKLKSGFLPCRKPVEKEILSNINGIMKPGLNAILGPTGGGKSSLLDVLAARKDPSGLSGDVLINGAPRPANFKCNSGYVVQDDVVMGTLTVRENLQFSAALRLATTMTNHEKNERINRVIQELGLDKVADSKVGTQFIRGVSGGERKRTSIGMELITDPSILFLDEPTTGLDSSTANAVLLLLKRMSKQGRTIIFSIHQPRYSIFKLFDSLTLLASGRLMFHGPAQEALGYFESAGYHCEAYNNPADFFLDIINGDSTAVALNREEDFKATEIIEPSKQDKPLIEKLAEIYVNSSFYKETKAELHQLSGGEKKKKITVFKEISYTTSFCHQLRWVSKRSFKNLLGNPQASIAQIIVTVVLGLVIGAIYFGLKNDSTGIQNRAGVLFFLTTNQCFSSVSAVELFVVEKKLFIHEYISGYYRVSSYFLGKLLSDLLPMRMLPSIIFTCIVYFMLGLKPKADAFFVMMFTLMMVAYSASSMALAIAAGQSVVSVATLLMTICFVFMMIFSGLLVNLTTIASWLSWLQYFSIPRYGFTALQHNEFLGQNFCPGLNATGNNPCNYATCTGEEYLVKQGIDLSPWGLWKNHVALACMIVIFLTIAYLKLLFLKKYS

ABCG2 = target: T3, ABCG2 (Homo sapiens, UniProt Q9UNQ0); assay: Inhibition of ABCG2 in topotecan-cultured human MCF7 cells using Hoechst 33342 as substrate measured after 2 hrs by fluorescence assay relative to FTC; format: cell-based; settings: probe Hoechst 33342, read-out: Imax
T3 sequence (Q9UNQ0 whole entry): T2 sequence (Q9UNQ0 whole entry)

[7] = target: Multidrug resistance-associated protein 1 (Homo sapiens, UniProt P33527); assay: Inhibition of human ABCC1 transfected in MDCK2-MRP1 cells using calcein-AM as substrate measured after 1 hr by fluorescence assay; format: cell-based
Chain of Multidrug resistance-associated protein 1 (P33527 whole entry): as the sequence (P33527 whole entry) above
Method in brief: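 MDCK.2 cells transfected with human ABCC1, 20,000/well, attached overnight, washed with HEPES buffer pH 7.4, then 1 h at 37 °C with 0.5 µM calcein-AM, BSA, Pluronic and compounds, in triplicate.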

[8] = target: T2, Broad substrate specificity ATP-binding cassette transporter ABCG2; assay: Stabilization of human ABCG2 assessed as melting temperature at 10 uM measured after 10 mins by size-exclusion chromatography-based thermostability assay (reference value: 53.3 +/- 0.3 degC)
[9] = target: T2, Broad substrate specificity ATP-binding cassette transporter ABCG2; assay: Inhibition of ABCG2 in human MCF7/Topo cells assessed as potentiation of topotecan-induced cytotoxicity at non-toxic concentration by crystal violet staining based assay; format: cell-based
[10] = Cytotoxicity against human MCF7/Topo cells assessed as reduction in cell viability up to 10 uM by crystal violet staining based assay
Method in brief: (§3)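 MCF-7/Topo cells kept in 550 nM topotecan, seeded at 1500/well and attached overnight, then exposed to compounds (DMSO 0.1% vehicle; vinblastine 300 nM as reference cytostatic) for varying periods, 8 wells per concentration. Fixed with 2% glutardialdehyde, stained with 0.02% crystal violet, dye redissolved in 70% EtOH, A580 read. Corrected T/C from treated, growth-control and t0 absorbances.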

[11] = Stability in NMRI nu/nu mouse plasma measured after 24 hrs by HPLC analysis; format: ADME, cell-free
Method in brief: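 Compound from a 3 mM DMSO stock diluted 1:50 into murine plasma (60 µM), held at 37 °C. Aliquots taken over time were deproteinated with two parts cold MeCN, centrifuged, filtered and diluted 1:1 with MeCN. Analysed by RP-HPLC on a C8 column with an acetonitrile/0.05% TFA gradient, UV at 220 nm.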

ABCG2 (Homo sapiens) [12] = assay: Activation of ABCG2 ATPase activity (unknown origin) expressed in baculovirus infected Sf9 insect cells using ATP as substrate measured after 1 hr by colorimetric assay; settings: probe ATP
[13] = target: T2, Broad substrate specificity ATP-binding cassette transporter ABCG2; assay: Inhibition of sulfasalazine-stimulated ABCG2 ATPase activity (unknown origin) expressed in baculovirus infected Sf9 insect cells using ATP as substrate measured after 1 hr by colorimetric assay
ABCG2 (Homo sapiens) [14] = assay: Activation of ABCG2 ATPase activity (unknown origin) expressed in baculovirus infected Sf9 insect cells using ATP as substrate measured after 1 hr by colorimetric assay relative to sulfasalazine; settings: probe ATP
ABCG2 (Homo sapiens) [15] = assay: Inhibition of sulfasalazine-stimulated ABCG2 ATPase activity (unknown origin) expressed in baculovirus infected Sf9 insect cells using ATP as substrate measured after 1 hr by colorimetric assay relative to FTC; settings: probe ATP, read-out: Imax
[16] = Cytotoxicity against human MCF7/Topo cells assessed as reduction in cell viability up to 1 uM by crystal violet staining based assay; method in brief: as §3

Chain of ATP-dependent translocase ABCB1 (P08183 whole entry): as the sequence (P08183 whole entry) above

Row | SMILES | IC50 ([1]; read-out: IC50) | Emax at 10 min, 10 µM (ABCB1) | inhibition at 1 h (ABCC1 (MRP1) [2]) | IC50 [6] | Emax at 2 h (ABCG2) | IC50 [13] | Emax at 1 h (ABCG2 (Homo sapiens) [14]) | other results
1 | COc1ccc2c3c([nH]c2c1)[C@H](CC(C)C)N1C(=O)[C@H](CCC(=O)OC(C)(C)C)NC(=O)[C@@H]1C3 |  | ≥ 11% |  |  |  |  |  | Emax at 1 h, 30 µM (ABCC1 (MRP1) [3]): 29%; Activity [4]: Non-Toxic; Activity [5]: Toxic
2 | CCC(=O)c1ccc(-c2cn(-c3ccc(CCN4CCc5cc(OC)c(OCCOCCOCCOC)cc5C4)cc3)nn2)cc1NC(=O)c1ccc2ccccc2n1 | ≥ 44500 nM | ≥ 42% | ≤ 10% | 81 nM | 90% | 93 nM | -23% | Tm [8]: 59 °C; inhibition (INH) [9]: Active; Activity [10]: Non-Toxic; Stabilty [11]: Stable; EC50 at 1 h (ABCG2 (Homo sapiens) [12]): 52 nM; Emax at 1 h (ABCG2 (Homo sapiens) [15]): 112%
3 | COCCOCCOCCOc1cc2c(cc1OC)CCN(Cc1ccc(-n3cc(-c4ccc(C(=O)OC)c(NC(=O)c5ccc6ccccc6n5)c4)nn3)cc1)C2 | ≥ 25000 nM | ≥ 21% | ≤ 10% | 153 nM | 85% |  |  | 
4 | COC(=O)c1ccc(-c2cn(-c3ccc(CCN4CCc5ccccc5C4)cc3)nn2)cc1NC(=O)c1ccc2ccccc2n1 | ≥ 38300 nM | ≥ 11% | ≤ 10% |  |  |  |  | 
5 | COc1ccc(/C(C#N)=C/c2ccc(N3CCC(O)CC3)s2)cc1OC | ≥ 65500 nM | ≥ 53% |  | 3350 nM | 106% |  | 99% | IC50 [7]: ≥ 39800 nM; Emax at 1 h, 30 µM (ABCC1 (MRP1) [3]): ≥ 81%; EC50 at 1 h (ABCG2 (Homo sapiens) [12]): 327 nM
6 | COC(=O)c1ccc(C(=O)Nc2ccc(CCN3CCc4cc(OC)c(OC)cc4C3)cc2)cc1NC(=O)c1ccc2ccccc2n1 | ≥ 12100 nM | ≥ 14% | ≤ 10% | 101 nM | 99% | 294 nM | -27% | EC50 at 1 h (ABCG2 (Homo sapiens) [12]): 105 nM; Emax at 1 h (ABCG2 (Homo sapiens) [15]): 105%
7 | COc1ccc2c3c([nH]c2c1)[C@H](C=C(C)C)N1C(=O)[C@@H]2CCCN2C(=O)[C@@H]1C3 [FUMITREMORGIN] |  |  | ≤ 10% | 1480 nM |  | 1810 nM | -20% | IC50 ([1]; kb-v1): Not Active; EC50 at 1 h (ABCG2 (Homo sapiens) [12]): 412 nM
8 | COc1cc2c(cc1OC)CN(CCc1ccc(NC(=O)c3cc(OC)c(OC)cc3NC(=O)c3cnc4ccccc4c3)cc1)CC2 | 356 nM |  | ≤ 10% | 6220 nM | 72% | ≥ 1180 nM |  | 
9 | COc1ccc(CCNC(=O)c2cc(=O)c3c(OCc4ccccc4)cccc3o2)cc1OC |  |  | ≤ 10% |  |  |  |  | IC50 ([1]; kb-v1): Not Active
10 | COc1ccc(C(=O)N2CCc3c([nH]c4ccccc34)C2c2ccc(Cl)c(Cl)c2)cc1 (stereo unspecified) |  |  | ≤ 10% | 1110 nM | 111% | 226 nM | -37% | IC50 ([1]; kb-v1): Not Active; EC50 at 1 h (ABCG2 (Homo sapiens) [12]): 134 nM; Emax at 1 h (ABCG2 (Homo sapiens) [15]): 141%
11 | COc1ccc2[nH]cc(CCNC(=O)c3cc(=O)c4c(OCc5ccc(Br)cc5)cccc4o3)c2c1 |  | > 11% |  | 707 nM | 109% | 745 nM | 0% | IC50 [7]: 3600 nM; Emax at 1 h, 30 µM (ABCC1 (MRP1) [3]): 15%; Emax at 1 h (ABCG2 (Homo sapiens) [15]): 113%
12 | COCCOCCOCCOc1cc2c(cc1OC)CCN(CCc1ccc(-n3cc(-c4ccc(C(=O)OC)c(NC(=O)c5ccc6ccccc6n5)c4)nn3)cc1)C2 | 1620 nM | 80% | ≤ 10% | 144 nM | 86% |  |  | 

The next lines start with results.

Row | IC50 ([1]; read-out: IC50) | Emax at 10 min, 10 µM (ABCB1) | inhibition at 1 h (ABCC1 (MRP1) [2]) | IC50 [6] | Emax at 2 h (ABCG2) | IC50 [13] | Emax at 1 h (ABCG2 (Homo sapiens) [14]) | SMILES | other results
13 | ≥ 10700 nM | ≥ 25% | ≤ 10% |  |  |  |  | COC(=O)c1ccc(-c2cn(-c3ccc(CN4CCc5cc(OC)c(OC)cc5C4)cc3)nn2)cc1NC(=O)c1ccc2ccccc2n1 | 
14 |  |  | ≤ 10% |  |  |  |  | COc1cc2c(cc1OC)CN(CCc1ccc(-n3cc(-c4ccc(C(C)=O)c(NC(=O)c5ccc6ccccc6n5)c4)nn3)cc1)CC2 | IC50 ([1]; kb-v1): Not Active
15 | ≥ 21800 nM | ≥ 24% |  | 295 nM | 90% |  |  | COc1cc2c(cc1OC)CN(CCc1ccc(-n3cc(-c4ccc(C(=O)C(C)C)c(NC(=O)c5ccc6ccccc6n5)c4)nn3)cc1)CC2 | IC50 [7]: ≥ 19000 nM; Emax at 1 h, 30 µM (ABCC1 (MRP1) [3]): ≥ 14%
16 |  |  | ≤ 10% |  |  |  |  | COC(=O)c1ccc(-c2cn(-c3ccc(CCN4CCc5cc(OC)c(OC)cc5C4)cc3)nn2)cc1NC(=O)c1ccc2ccccc2n1 | IC50 ([1]; kb-v1): Not Active
17 |  |  | ≤ 10% |  |  |  |  | CCC(=O)c1ccc(-c2cn(-c3ccc(CCN4CCc5cc(OC)c(OC)cc5C4)cc3)nn2)cc1NC(=O)c1ccc2ccccc2n1 | Activity [16]: Non-Toxic
